Data from ChEMBL document CHEMBL3627671, “Novel derivatives of nitro-substituted salicylic acids: Synthesis, antimicrobial activity and cytotoxicity” (Bioorg Med Chem, 2015).

Tests used:
Format in all cases: functional
[1] = tested on: Candida tropicalis; experiment: Antifungal activity against Candida tropicalis 156 after 24 hrs by microdilution broth method; conditions: Candida tropicalis, 156, 24 h
How it was run: (§1)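 CLSI M27-A3 broth microdilution in RPMI 1640 with glutamine, buffered to pH 7.0 with MOPS; DMSO diluent. Yeast inoculum 5 × 10^3 ± 0.2 CFU/mL. Moulds grown on Sabouraud agar 3–10 days before spore harvest, final inoculum 0.5-5 × 10^4 CFU/mL, checked in a Bürker chamber. Incubated dark, humid, 35 °C, read at 24 and 48 h visually and at 540 nm. MIC taken as ≥80% (yeasts) or ≥50% (filamentous) growth reduction versus control.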

[2] = tested on: Nakaseomyces glabratus; experiment: Antifungal activity against Candida glabrata 20/I after 24 hrs by microdilution broth method; how it was run: as §1
[3] = tested on: Trichophyton mentagrophytes; experiment: Antifungal activity against Trichophyton mentagrophytes 445 after 48 hrs by microdilution broth method; conditions: Trichophyton mentagrophytes, 445, 48 h
[4] = tested on: Mycobacterium kansasii; experiment: Antimycobacterial activity against Mycobacterium kansasii 235/80 after 14 days; conditions: 235/80, 336 h
How it was run: (§2)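 Šula's semisynthetic medium micromethod at 37 °C, read after 7, 14 and 21 days. The 1.0 McFarland suspension was diluted 10^-4. MIC determined. 6509/96 is a clinical isolate.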

[5] = tested on: Mycobacterium kansasii; experiment: Antimycobacterial activity against Mycobacterium kansasii 235/80 after 21 days; conditions: 235/80, 504 h; how it was run: as §2
[6] = tested on: Mycobacterium avium; experiment: Antimycobacterial activity against Mycobacterium avium 330/80 after 21 days; conditions: 330/80, 504 h
[7] = tested on: Staphylococcus epidermidis; experiment: Antibacterial activity against Staphylococcus epidermidis H 6966/08 after 24 hrs by microdilution broth method; conditions: H 6966/08, 24 h
How it was run: (§3)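 Mueller-Hinton broth microdilution (modified M07-A07), pH 7.4 (±0.2). Compounds dissolved in DMSO, tested at final 500 to 0.49 µmol/L. Inoculum in sterile water matched to 0.5 McFarland. Incubated in the dark, humid atmosphere, 35 °C, read at 24 and 48 h visually and at 540 nm. MIC taken as ≥95% growth reduction (IC95) versus control.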

[8] = tested on: Pseudomonas aeruginosa; experiment: Antibacterial activity against Pseudomonas aeruginosa CCM 1961 after 48 hrs by microdilution broth method; conditions: CCM 1961, 48 h; how it was run: as §3
[9] = tested on: Nakaseomyces glabratus; experiment: Antifungal activity against Candida glabrata 20/I after 48 hrs by microdilution broth method; how it was run: as §1
[10] = tested on: Pichia kudriavzevii; experiment: Antifungal activity against Candida krusei E28 after 24 hrs by microdilution broth method; conditions: E28, 24 h; how it was run: as §1
[11] = tested on: Staphylococcus aureus; experiment: Antibacterial activity against methicillin-resistant Staphylococcus aureus H 5996/08 after 48 hrs by microdilution broth method; conditions: H 5996/08, 48 h
[12] = tested on: Mycobacterium avium; experiment: Antimycobacterial activity against Mycobacterium avium 330/80 after 14 days; conditions: 330/80, 336 h
[13] = tested on: Mycobacterium kansasii; experiment: Antimycobacterial activity against Mycobacterium kansasii 6509/96 after 14 days; conditions: 6509/96, 336 h; how it was run: as §2
[14] = tested on: Staphylococcus aureus; experiment: Antibacterial activity against methicillin-resistant Staphylococcus aureus H 5996/08 after 24 hrs by microdilution broth method; conditions: H 5996/08, 24 h
[15] = tested on: Pseudomonas aeruginosa; experiment: Antibacterial activity against Pseudomonas aeruginosa CCM 1961 after 24 hrs by microdilution broth method; conditions: CCM 1961, 24 h; how it was run: as §3
[16] = tested on: Trichosporon asahii; experiment: Antifungal activity against Trichosporon asahii 1188 after 24 hrs by microdilution broth method; conditions: Trichosporon asahii, 1188, 24 h; how it was run: as §1
[17] = tested on: Mycobacterium tuberculosis; experiment: Antimycobacterial activity against Mycobacterium tuberculosis H37Rv 331/88 after 21 days; conditions: H37Rv 331/88, 504 h
[18] = tested on: Enterococcus sp.; experiment: Antibacterial activity against Enterococcus sp. J 14365/08 after 24 hrs by microdilution broth method; conditions: J 14365/08, 24 h; how it was run: as §3
[19] = tested on: Enterococcus sp.; experiment: Antibacterial activity against Enterococcus sp. J 14365/08 after 48 hrs by microdilution broth method; conditions: J 14365/08, 48 h; how it was run: as §3
[20] = tested on: Mycobacterium kansasii; experiment: Antimycobacterial activity against Mycobacterium kansasii 235/80 after 7 days; conditions: 235/80, 168 h; how it was run: as §2
[21] = tested on: Lichtheimia corymbifera; experiment: Antifungal activity against Absidia corymbifera 272 after 24 hrs by microdilution broth method; conditions: Lichtheimia corymbifera, 272, 24 h; how it was run: as §1
[22] = tested on: Aspergillus fumigatus; experiment: Antifungal activity against Aspergillus fumigatus 231 after 24 hrs by microdilution broth method; conditions: Aspergillus fumigatus, 231, 24 h; how it was run: as §1
[23] = tested on: Candida tropicalis; experiment: Antifungal activity against Candida tropicalis 156 after 48 hrs by microdilution broth method; conditions: Candida tropicalis, 156, 48 h; how it was run: as §1
[24] = tested on: Mycobacterium kansasii; experiment: Antimycobacterial activity against Mycobacterium kansasii 6509/96 after 7 days; conditions: 6509/96, 168 h; how it was run: as §2
[25] = tested on: Klebsiella pneumoniae; experiment: Antibacterial activity against Klebsiella pneumoniae D 11750/08 after 48 hrs by microdilution broth method; conditions: D 11750/08, 48 h; how it was run: as §3
[26] = tested on: Mycobacterium kansasii; experiment: Antimycobacterial activity against Mycobacterium kansasii 6509/96 after 21 days; conditions: 6509/96, 504 h; how it was run: as §2
[27] = tested on: Lichtheimia corymbifera; experiment: Antifungal activity against Absidia corymbifera 272 after 48 hrs by microdilution broth method; conditions: Lichtheimia corymbifera, 272, 48 h; how it was run: as §1
[28] = tested on: Escherichia coli; experiment: Antibacterial activity against Escherichia coli CCM4517 after 48 hrs by microdilution broth method; conditions: CCM4517, 48 h; how it was run: as §3
[29] = tested on: Mycobacterium tuberculosis; experiment: Antimycobacterial activity against Mycobacterium tuberculosis H37Rv 331/88 after 14 days; conditions: H37Rv 331/88, 336 h
[30] = tested on: Candida albicans; experiment: Antifungal activity against Candida albicans ATCC 44859 after 24 hrs by microdilution broth method; conditions: ATCC 44859, 24 h; how it was run: as §1
[31] = tested on: Staphylococcus aureus; experiment: Antibacterial activity against Staphylococcus aureus CCM 4516/08 after 48 hrs by microdilution broth method; conditions: CCM 4516/08, 48 h
[32] = tested on: Trichophyton mentagrophytes; experiment: Antifungal activity against Trichophyton mentagrophytes 445 after 24 hrs by microdilution broth method; conditions: Trichophyton mentagrophytes, 445, 24 h
[33] = tested on: Klebsiella pneumoniae; experiment: Antibacterial activity against ESBL-positive Klebsiella pneumoniae J 14368/08 after 24 hrs by microdilution broth method; conditions: J 14368/08, 24 h; how it was run: as §3
[34] = tested on: Klebsiella pneumoniae; experiment: Antibacterial activity against Klebsiella pneumoniae D 11750/08 after 24 hrs by microdilution broth method; conditions: D 11750/08, 24 h; how it was run: as §3
[35] = tested on: Candida albicans; experiment: Antifungal activity against Candida albicans ATCC 44859 after 48 hrs by microdilution broth method; conditions: ATCC 44859, 48 h; how it was run: as §1
[36] = tested on: Pichia kudriavzevii; experiment: Antifungal activity against Candida krusei E28 after 48 hrs by microdilution broth method; conditions: E28, 48 h; how it was run: as §1
[37] = tested on: Staphylococcus epidermidis; experiment: Antibacterial activity against Staphylococcus epidermidis H 6966/08 after 48 hrs by microdilution broth method; conditions: H 6966/08, 48 h; how it was run: as §3
[38] = tested on: Escherichia coli; experiment: Antibacterial activity against Escherichia coli CCM4517 after 24 hrs by microdilution broth method; conditions: CCM4517, 24 h; how it was run: as §3
[39] = tested on: Staphylococcus aureus; experiment: Antibacterial activity against Staphylococcus aureus CCM 4516/08 after 24 hrs by microdilution broth method; conditions: CCM 4516/08, 24 h
[40] = tested on: Klebsiella pneumoniae; experiment: Antibacterial activity against ESBL-positive Klebsiella pneumoniae J 14368/08 after 48 hrs by microdilution broth method; conditions: J 14368/08, 48 h; how it was run: as §3
[41] = tested on: Trichosporon asahii; experiment: Antifungal activity against Trichosporon asahii 1188 after 48 hrs by microdilution broth method; conditions: Trichosporon asahii, 1188, 48 h; how it was run: as §1
[42] = tested on: Aspergillus fumigatus; experiment: Antifungal activity against Aspergillus fumigatus 231 after 48 hrs by microdilution broth method; conditions: Aspergillus fumigatus, 231, 48 h; how it was run: as §1

Measured: MIC

O=C(Nc1cccc([N+](=O)[O-])c1)c1cc([N+](=O)[O-])ccc1O
62.5 µM: [4] | [17] | [24] | [29]
500 µM: [7] | [11] | [14] | [31] | [37] | [39]
16 µM: [20]
125 µM: [5] | [6] | [12] | [13] | [26]
> 500 µM: [8] | [15] | [18] | [19] | [25] | [28] | [33] | [34] | [38] | [40]
> 250 µM: all other assays above

O=C(Nc1ccc([N+](=O)[O-])cc1)c1cc([N+](=O)[O-])ccc1O
125 µM: [5] | [13] | [17] | [26]
250 µM: [6] | [11] | [12] | [14] | [31] | [39]
62.5 µM: [4] | [24] | [29]
16 µM: [20]
500 µM: [7] | [37]
> 500 µM: all other assays above

O=C(Nc1cccc(I)c1)c1cccc([N+](=O)[O-])c1O
125 µM: [4] | [5] | [13] | [24] | [26]
62.5 µM: [17] | [20] | [29]
500 µM: [6] | [12]
